Results from publication PMC9361925 (RSC Advances, 2022).
Read-outs that look alike come from different tables or passages of the source.

Tests used:
[1] = system: human embryonic kidney (HEK-293, ATCC number CRL-1573) cell line; assay: MTT cytotoxicity assay, Hek-293 cells; assay type: cell-based; conditions: HEK293, 72 h, read-out: IC50 Hek-293
Outline: (§1)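 Log-phase cells in DMEM with 7–10% FBS and penicillin/streptomycin (37 °C, 5% CO2) seeded at 3 × 10^4 cells per mL. Exposed 3 days to test compound in DMSO at 1.00, 0.25, 0.0625 and 0.0156 μg mL−1. MTT (5 mg mL−1 stock in 0.1 M PBS, pH 7.4) added for 4 h at 37 °C; formazan dissolved in DMSO, absorbance at 540 nm. Growth inhibition calculated relative to untreated controls.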

[2] = system: lung (A549) cancer cell line; assay: MTT cytotoxicity assay, A549 cells; assay type: cell-based; conditions: Homo sapiens, A549, 72 h, read-out: IC50 A549
Outline: as §1

[3] = system: breast (MCF7, HTB-22™) cancer cell line; assay: MTT cytotoxicity assay, MCF7 cells; assay type: cell-based; conditions: Homo sapiens, MCF7, 72 h, read-out: IC50 MCF7
Outline: as §1

[4] = system: hepatocellular carcinoma (HepG2, ATCC number HB-8065); assay: MTT cytotoxicity assay, HepG2 cells; assay type: cell-based; conditions: Homo sapiens, HepG2, 72 h, read-out: IC50 HepG2
Outline: as §1

[5] = system: epidermoid carcinoma (KB, ATCC number CCL-17); assay: MTT cytotoxicity assay, KB cells; assay type: cell-based; conditions: Homo sapiens, 72 h, read-out: IC50 KB
Outline: as §1

[6] = system: SK-Lu-1 cells; assay: Annexin V FITC and PI flow cytometry assay for apoptosis; assay type: cell-based, human; conditions: 24 h; for % Necrotic cells: Annexin-V/PI (Q2-1); for % Late apoptosis cells: Annexin-V/PI (Q2-2); for % Early apoptosis cells: Annexin-V/PI (Q2-4); for % Total apoptosis cells: early + late
Outline: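 SK-LU-1 cells (3 × 10^5 per 25 cm2 flask; DMEM, 7–10% FBS, penicillin/streptomycin, 37 °C, 5% CO2) exposed 24 h to test compound. Controls: DMSO 0.5%, ellipticine 1.3 μM, vincristine 0.4 and 4 μM. Cells were harvested, washed in cold PBS and resuspended in annexin-binding buffer. They were stained with FITC-annexin V plus PI (100 μg mL−1 working solution) for 15 min at room temperature, then diluted and analysed by flow cytometry.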

[7] = system: SK-Lu-1 cells; assay: Cell cycle analysis by flow cytometry; assay type: cell-based, human; conditions: 24 h
Outline: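 Log-phase SK-LU-1 cells (3 × 10^5 per 25 cm2 flask) treated 24 h with test compound at 0.08, 0.16 or 0.32 μM. Controls: DMSO 0.05%, ellipticine 1.3 μM, vincristine 0.4 and 4 μM. Cells were PBS-washed and fixed in ice-cold 70% ethanol at −20 °C for 2 h. They were then treated with RNase A (1 mg mL−1, 37 °C, 15 min), stained with PI for 30 min and analysed by flow cytometry.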

[8] = system: caspase-3/7 activation in human lung SK-LU-1 cancer cells; assay: Caspase-3/7 assay; assay type: cell-based; conditions: SK-LU-1 cells, 0.08 μM, 0.16 μM, and 0.32 μM
Outline: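 SK-LU-1 cells (2 × 10^5 per well) incubated 5 h at 37 °C, 5% CO2, with test compound at 0.08, 0.16 or 0.32 μM. Controls: ellipticine 1.3 μM, vincristine 4 μM; solvent served as blank. Apo-ONE caspase-3/7 reagent was added, briefly shaken and left at room temperature for 1–18 h. Fluorescence was read at Ex 485/Em 530 nm. Activity = sample RFU minus blank RFU.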

[9] = system: epidermoid carcinoma (KB, ATCC number CCL-17); conditions: read-out: IC50 KB; KB cells; cited from earlier work
[10] = system: SK-Lu-1 cells; assay: Cell nucleus staining with Hoechst 33342; assay type: cell-based, human; conditions: 0.08 μM, 0.16 μM, and 0.32 μM, 24 h
[11] = system: breast (MCF7, HTB-22™) cancer cell line; conditions: read-out: IC50 MCF7; MCF7 cells; cited from earlier work
[12] = system: SK-Lu-1 cells; conditions: read-out: IC50 SK-Lu-1; cited from earlier work
[13] = system: hepatocellular carcinoma (HepG2, ATCC number HB-8065); conditions: read-out: IC50 HepG2; HepG2 cells; cited from earlier work
[14] = system: human embryonic kidney (HEK-293, ATCC number CRL-1573) cell line; conditions: read-out: IC50 Hek-293; non-cancerous Hek-293 cells; cited from earlier work

Molecule `O=C1OCC2=C1C(c1ccccc1O)C1=C(N2)C(=O)c2ccccc2C1=O` (stereo not drawn) [5h, 11-(2-Hydroxyphenyl)-4,11-dihydrobenzo[g]furo[3,4-b]quinoline-1,5,10(3H)-trione] has an IC50 [1] of 2030 ± 60 nM, an IC50 [2] of 430 ± 10 nM and an IC50 [3] of 1610 ± 30 nM. For the same molecule, the IC50 [4] was 630 ± 20 nM and the IC50 [5] was 570 ± 20 nM.

In the case of `N#Cc1ccc(C2C3=C(COC3=O)NC3=C2C(=O)c2ccccc2C3=O)cc1` (stereo not drawn) [5k, 4-(1,5,10-Trioxo-1,3,4,5,10,11-hexahydrobenzo[g]furo[3,4-b]quinolin-11-yl)benzonitrile], the IC50 [1] is reported as > 20000 nM, the IC50 [2] is reported as 2030 ± 50 nM and the IC50 [3] is reported as > 2500 nM. For the same molecule, the IC50 [4] was > 2500 nM and the IC50 [5] was > 2500 nM.

For `O=C1OCC2=C1C(c1ccc([N+](=O)[O-])cc1)C1=C(N2)C(=O)c2ccccc2C1=O` (stereo not drawn) [5j, 11-(4-Nitrophenyl)-4,11-dihydrobenzo[g]furo[3,4-b]quinoline-1,5,10(3H)-trione], the IC50 [1] was 7170 ± 160 nM, the IC50 [2] was 1120 ± 40 nM and the IC50 [3] was > 2500 nM. The IC50 [4] was > 2500 nM and the IC50 [5] was > 2500 nM.

For `Cc1c2ccncc2c(C)c2c1[nH]c1ccccc12` [Ellipticine, reference compound], the IC50 [1] was 6180 ± 110 nM, the “% Necrotic cells” value ([6]; SK-LU-1, 1.3 μM) was 3.00% and the “% Late apoptosis cells” value ([6]; SK-LU-1, 1.3 μM) was 25.71%. For the same molecule, the “% Early apoptosis cells” value ([6]; SK-LU-1, 1.3 μM) was 28.22%, the “% Total apoptosis cells” value ([6]; SK-LU-1, 1.3 μM) was 53.93% and the IC50 [2] was 1600 ± 20 nM. For the same molecule, the IC50 [3] was 1820 ± 30 nM, the IC50 [4] was 1510 ± 50 nM and the IC50 [5] was 1150 ± 10 nM. The “Percentage of cell by phases, % G0/G1” value ([7]; SK-LU-1, 1.3 μM) was 10.09%, the “Percentage of cell by phases, % G2/M” value ([7]; SK-LU-1, 1.3 μM) was 71.29% and the “Percentage of cell by phases, % S” value ([7]; SK-LU-1, 1.3 μM) was 12.52%.

With `O=C1OCC2=C1C(c1cccnc1)C1=C(N2)C(=O)c2ccccc2C1=O` (stereo not drawn) [5n, 11-(Pyridin-3-yl)-4,11-dihydrobenzo[g]furo[3,4-b]quinoline-1,5,10(3H)-trione] the IC50 [1] was 1810 ± 50 nM, the IC50 [2] was 610 ± 20 nM and the IC50 [3] was 1960 ± 40 nM. For the same molecule, the IC50 [4] was > 2500 nM and the IC50 [5] was 620 ± 10 nM.

Molecule `O=C1OCC2=C1C(c1ccc(O)cc1)C1=C(N2)C(=O)c2ccccc2C1=O` (stereo not drawn) [5i, 11-(4-Hydroxyphenyl)-4,11-dihydrobenzo[g]furo[3,4-b]quinoline-1,5,10(3H)-trione] has an IC50 [1] of 6460 ± 150 nM, an IC50 [2] of 1590 ± 30 nM and an IC50 [3] of 2230 ± 60 nM. For the same molecule, the IC50 [4] was > 2500 nM and the IC50 [5] was > 2500 nM.

For `COc1cccc(C2C3=C(COC3=O)NC3=C2C(=O)c2ccccc2C3=O)c1` (stereo not drawn) [5a, 11-(3-Methoxyphenyl)-4,11-dihydrobenzo[g]furo[3,4-b]quinoline-1,5,10(3H)-trione], the “caspase-3/7 activity as compared to Ellipticine (1.3 μM)” value [8] is listed as 4-5 fold, the IC50 [9] is listed as 1230 ± 10 nM and the “changes in cell morphology (Hoechst staining)” value [10] is listed as “nucleus fragmentation and chromatin condensation”. The “% Necrotic cells” value ([6]; SK-LU-1, 0.08 μM) was 0.59%, the “% Late apoptosis cells” value ([6]; SK-LU-1, 0.08 μM) was 0.82% and the “% Early apoptosis cells” value ([6]; SK-LU-1, 0.08 μM) was 1.30%. For the same molecule, the “% Total apoptosis cells” value ([6]; SK-LU-1, 0.08 μM) was 2.12%, the “% Necrotic cells” value ([6]; SK-LU-1, 0.16 μM) was 2.64% and the “% Late apoptosis cells” value ([6]; SK-LU-1, 0.16 μM) was 2.40%. The “% Early apoptosis cells” value ([6]; SK-LU-1, 0.16 μM) was 7.23%, the “% Total apoptosis cells” value ([6]; SK-LU-1, 0.16 μM) was 9.63% and the “% Necrotic cells” value ([6]; SK-LU-1, 0.32 μM) was 4.68%. For the same molecule, the “% Late apoptosis cells” value ([6]; SK-LU-1, 0.32 μM) was 4.25%, the “% Early apoptosis cells” value ([6]; SK-LU-1, 0.32 μM) was 11.59% and the “% Total apoptosis cells” value ([6]; SK-LU-1, 0.32 μM) was 15.84%. For the same molecule, the IC50 [11] was > 2500 nM, the IC50 [12] was < 40 nM and the IC50 [13] was 460 ± 10 nM. For the same molecule, the IC50 [14] was 9350 ± 440 nM, the “Percentage of cell by phases, % G0/G1” value ([7]; SK-LU-1, 0.08 μM) was 47.91% and the “Percentage of cell by phases, % G2/M” value ([7]; SK-LU-1, 0.08 μM) was 20.58%. The “Percentage of cell by phases, % S” value ([7]; SK-LU-1, 0.08 μM) was 30.45%, the “Percentage of cell by phases, % G0/G1” value ([7]; SK-LU-1, 0.16 μM) was 0.58% and the “Percentage of cell by phases, % G2/M” value ([7]; SK-LU-1, 0.16 μM) was 82.17%. For the same molecule, the “Percentage of cell by phases, % S” value ([7]; SK-LU-1, 0.16 μM) was 5.78%, the “Percentage of cell by phases, % G0/G1” value ([7]; SK-LU-1, 0.32 μM) was 0.28% and the “Percentage of cell by phases, % G2/M” value ([7]; SK-LU-1, 0.32 μM) was 84.70%. For the same molecule, the “Percentage of cell by phases, % S” value ([7]; SK-LU-1, 0.32 μM) was 4.05%.

With `COc1ccc(C2C3=C(COC3=O)NC3=C2C(=O)c2ccccc2C3=O)cc1OC` (stereo not drawn) [5l, 11-(3,4-Dimethoxyphenyl)-4,11-dihydrobenzo[g]furo[3,4-b]quinoline-1,5,10(3H)-trione] the IC50 [1] was 2230 ± 80 nM, the IC50 [2] was 1100 ± 20 nM and the IC50 [3] was 2280 ± 70 nM. It also gave an IC50 [4] of 530 ± 20 nM and an IC50 [5] of 520 ± 20 nM.

For `COc1cc(C2C3=C(COC3=O)NC3=C2C(=O)c2ccccc2C3=O)cc(OC)c1OC` (stereo not drawn) [5m, 11-(3,4,5-Trimethoxyphenyl)-4,11-dihydrobenzo[g]furo[3,4-b]quinoline-1,5,10(3H)-trione], the IC50 [1] was 30 ± 10 nM, the IC50 [2] was 620 ± 20 nM and the IC50 [3] was 120 ± 30 nM. The IC50 [4] was 20 ± 10 nM and the IC50 [5] was 20 ± 10 nM.

In the case of `O=C1OCC2=C1C(c1ccc(Br)cn1)C1=C(N2)C(=O)c2ccccc2C1=O` (stereo not drawn) [5o, 11-(5-Bromopyridin-2-yl)-4,11-dihydrobenzo[g]furo[3,4-b]quinoline-1,5,10(3H)-trione], the IC50 [1] is reported as > 20000 nM, the IC50 [2] is reported as > 2500 nM and the IC50 [3] is reported as > 2500 nM. The IC50 [4] was > 2500 nM and the IC50 [5] was > 2500 nM.

For `O=C1OCC2=C1C(c1ccccc1)C1=C(N2)C(=O)c2ccccc2C1=O` (stereo not drawn) [5d, 11-(Phenyl)-4,11-dihydrobenzo[g]furo[3,4-b]quinoline-1,5,10(3H)-trione], the IC50 [9] is listed as 1540 ± 10 nM, the IC50 [11] is listed as 1980 ± 40 nM and the IC50 [12] is listed as < 44 nM. The IC50 [13] was < 44 nM and the IC50 [14] was 1340 ± 10 nM.

For `CC[C@]1(O)C[C@H]2CN(CCc3c([nH]c4ccccc34)[C@@](C(=O)OC)(c3cc4c(cc3OC)N(C=O)[C@H]3[C@@](O)(C(=O)OC)[C@H](OC(C)=O)[C@]5(CC)C=CCN6CC[C@]43[C@@H]65)C2)C1` [Vincristine, reference compound], the “% Necrotic cells” value ([6]; SK-LU-1, 0.4 μM) was 4.15%, the “% Late apoptosis cells” value ([6]; SK-LU-1, 0.4 μM) was 3.66% and the “% Early apoptosis cells” value ([6]; SK-LU-1, 0.4 μM) was 15.13%. For the same molecule, the “% Total apoptosis cells” value ([6]; SK-LU-1, 0.4 μM) was 18.79%, the “% Necrotic cells” value ([6]; SK-LU-1, 4.0 μM) was 3.62% and the “% Late apoptosis cells” value ([6]; SK-LU-1, 4.0 μM) was 4.71%. The “% Early apoptosis cells” value ([6]; SK-LU-1, 4.0 μM) was 19.93%, the “% Total apoptosis cells” value ([6]; SK-LU-1, 4.0 μM) was 24.64% and the “Percentage of cell by phases, % G0/G1” value ([7]; SK-LU-1, 0.4 μM) was 52.28%. The “Percentage of cell by phases, % G2/M” value ([7]; SK-LU-1, 0.4 μM) was 6.72%, the “Percentage of cell by phases, % S” value ([7]; SK-LU-1, 0.4 μM) was 38.19% and the “Percentage of cell by phases, % G0/G1” value ([7]; SK-LU-1, 4.0 μM) was 0.07%. The “Percentage of cell by phases, % G2/M” value ([7]; SK-LU-1, 4.0 μM) was 82.57% and the “Percentage of cell by phases, % S” value ([7]; SK-LU-1, 4.0 μM) was 13.93%.
